Experimental data reported in ChEMBL document CHEMBL1629545, “A morpholino oligomer targeting highly conserved internal ribosome entry site sequence is able to inhibit multiple species of picornavirus” (Antimicrob Agents Chemother, 2008).
Active and inactive are the calls of the source. The rule behind the calls is not given here.

How the values were obtained:
HeLa [1] = assay: Cytotoxicity against human HeLa cells 10 uM after 24 hrs by MTS assay; type: cell-based
Outline: (§1)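 HeLa cells at ~80% confluence, uninfected, exposed to 1–100 μM PPMO or water (mock) in serum-free DMEM-F-12 (1:1) for 24 h. MTS reagent was added for 4 h and absorbance read at 492 nm. Viability was expressed as percent of water-treated cells (set to 100%), averaged over 12 wells.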

HeLa [2] = assay: Cytotoxicity against human HeLa cells at 10 uM by MTS assay; type: cell-based; outline: as §1
HeLa [3] = assay: Cytotoxicity against human HeLa cells at 10 uM after 48 hrs by MTS assay; type: cell-based
Outline: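 Time-course viability: uninfected HeLa cells were kept in 10 μM PPMO in DMEM-F-12 and assayed at time points from 10 to 69 h after treatment began. Read-out was the MTS reagent for 4 h with absorbance at 492 nm. Results are given as percent of water-mock cells, each point the mean of 12 wells.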

Poliovirus 1 = assay: Antiviral activity against Human poliovirus type 1 infected in Human HeLa cell assessed as inhibition of translation at 10 ug/ml by luciferase reporter gene assay; type: functional, organism-based
Outline: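 In-cell translation control: HeLa cells electroporated with 20 μg PV1-Luc replicon RNA were placed in medium with 10 μg/ml puromycin at 37°C in 5% CO2. Luciferase in lysates was read by luminometer at hourly time points after transfection. Two experiments were averaged.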

Vero = assay: Cytotoxicity against African green monkey Vero cells at 10 uM after 24 hrs by MTS assay; type: cell-based; conditions: chlorocebus sabaeus
SK-N-MC = assay: Cytotoxicity against human SK-N-MC cell at 10 uM after 24 hrs by MTS assay; type: cell-based

Cc1cn([C@H]2CN(P(=O)(OC[C@@H]3CN(P(=O)(OC[C@@H]4CN(P(=O)(OC[C@@H]5CNC[C@H](n6ccc(N)nc6=O)O5)N(C)C)C[C@H](n5cnc6c(N)ncnc65)O4)N(C)C)C[C@H](n4ccc(N)nc4=O)O3)N(C)C)C[C@@H](COP(=O)(N(C)C)N3C[C@@H](COP(=O)(N(C)C)N4C[C@@H](COP(=O)(N(C)C)N5C[C@@H](COP(=O)(N(C)C)N6C[C@@H](COP(=O)(N(C)C)N7C[C@@H](COP(=O)(N(C)C)N8C[C@@H](COP(=O)(N(C)C)N9C[C@@H](COP(=O)(N(C)C)N%10C[C@@H](COP(=O)(N(C)C)N%11C[C@@H](COP(=O)(N(C)C)N%12C[C@@H](COP(=O)(N(C)C)N%13C[C@@H](COP(=O)(N(C)C)N%14C[C@@H](COP(=O)(N(C)C)N%15C[C@@H](COP(=O)(N(C)C)N%16C[C@@H](COP(=O)(N(C)C)N%17C[C@@H](COP(=O)(N(C)C)N%18C[C@@H](COP(=O)(N(C)C)N%19C[C@@H](COP(=O)(N(C)C)N%20C[C@@H](COP(=O)(N(C)C)N%21C[C@@H](COP(=O)(N(C)C)N%22C[C@@H](COP(=O)(N(C)C)N%23CCN(C(=O)CCNC(=O)CCCCCNC(=O)[C@H](CCCNC(=N)N)NC(=O)CCCCCNC(=O)[C@H](CCCNC(=N)N)NC(=O)[C@H](CCCNC(=N)N)NC(=O)CCCCCNC(=O)[C@H](CCCNC(=N)N)NC(=O)[C@H](CCCNC(=N)N)NC(=O)CCCCCNC(=O)[C@H](CCCNC(=N)N)NC(=O)[C@H](CCCNC(=N)N)NC(=O)CCCCCNC(=O)[C@@H](N)CCCNC(=N)N)CC%23)O[C@@H](n%23ccc(N)nc%23=O)C%22)O[C@@H](n%22cnc%23c(N)ncnc%23%22)C%21)O[C@@H](n%21cnc%22c(N)ncnc%22%21)C%20)O[C@@H](n%20ccc(N)nc%20=O)C%19)O[C@@H](n%19cnc%20c(=O)[nH]c(N)nc%20%19)C%18)O[C@@H](n%18ccc(N)nc%18=O)C%17)O[C@@H](n%17cnc%18c(N)ncnc%18%17)C%16)O[C@@H](n%16cnc%17c(=O)[nH]c(N)nc%17%16)C%15)O[C@@H](n%15ccc(N)nc%15=O)C%14)O[C@@H](n%14ccc(N)nc%14=O)C%13)O[C@@H](n%13cc(C)c(=O)[nH]c%13=O)C%12)O[C@@H](n%12cnc%13c(=O)[nH]c(N)nc%13%12)C%11)O[C@@H](n%11cnc%12c(=O)[nH]c(N)nc%12%11)C%10)O[C@@H](n%10cnc%11c(N)ncnc%11%10)C9)O[C@@H](n9ccc(N)nc9=O)C8)O[C@@H](n8ccc(N)nc8=O)C7)O[C@@H](n7cnc8c(N)ncnc87)C6)O[C@@H](n6ccc(N)nc6=O)C5)O[C@@H](n5ccc(N)nc5=O)C4)O[C@@H](n4cnc5c(=O)[nH]c(N)nc54)C3)O2)c(=O)[nH]c1=O (stereo partly specified)
Activity (HeLa [1]): Toxic
Activity (HeLa [2]): Non-toxic
Activity (HeLa [3]): Toxic
Activity (Poliovirus 1): inactive
Activity (Vero): Non-toxic
Activity (SK-N-MC): Non-toxic
